DNMT1 block – human DNMT1 methyltransferase inhibitors, primary screen, biochemical, molecular beacon, fluorescence, HinP1I cleavage, uHTS; DNA (cytosine-5)-methyltransferase 1 (Homo sapiens), P26358; inhibition (reported as % activation of signal), % at 10 µM; 360,000 compounds, 0.83% hits; in the data active = inhibition above about 50%
LMPTP inh – LMPTP phosphatase inhibitors, primary screen, biochemical, fluorescence intensity, uHTS; AID 651560, 2012; 360,000 compounds, 0.22% hits; inhibition, % at 20 µM; recombinant LMPTP-A, OMFP fluorogenic substrate;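 active = compounds that cut the enzyme signal by at least half of the control window in the single-dose screen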;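 also: plate controls were DMSO wells with enzyme plus substrate for no effect and substrate without enzyme for full effect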
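material = LMPTP-A | quantity = 0.625 nM enzyme | reagent = OMFP substrate, 400 µM final | buffer or medium = Bis-Tris pH 6.0, DTT, detergent | detection = endpoint fluorescence intensity from OMFP dephosphorylation | dosing = single 20 µM dose | read-out basis = % inhibition relative to no-enzyme and uninhibited control wells | control set = no-enzyme and uninhibited controls | timing = 50 min at room temperature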
STEP block – STEP phosphatase inhibitors, primary screen, biochemical, fluorescence intensity, uHTS; AID 588621, 2011; Tyrosine-protein phosphatase non-receptor type 5 (Homo sapiens), P54829; inhibition, % at 20 µM; recombinant STEP, OMFP fluorogenic substrate; 360,000 compounds, 0.25% hits;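 active = inhibition at 20 µM, scaled per plate between control wells, above about 37%, limit read from the data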;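 also: 0% = DMSO with enzyme and substrate and 100% = substrate only without enzyme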
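Assay system: isolated STEP enzyme. Buffer or medium: pH 6.0 Bis-Tris with DTT and Tween 20. Also added: fluorogenic phosphatase substrate OMFP at 25 µM final. Dosing: 20 µM, 1% DMSO. Timing: 20 min reaction, room temperature, in the dark. Measured by: fluorescence intensity, excitation 480 nm, emission 540 nm. Evaluation: normalized % inhibition.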
Scp-1 inhibitor – Scp-1 phosphatase inhibitors, primary screen, biochemical, colorimetric, uHTS | Recombinant Scp1, phosphopeptide, malachite green phosphate absorbance | 340,000 compounds, 0.88% hits | inhibition, % at 20 µM | Carboxy-terminal domain RNA polymerase II polypeptide A small phosphatase 1 (Homo …;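 active = inhibition above about 50% at 20 µM, limit read from the data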;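 also: plate controls were DMSO wells with enzyme for no effect and wells lacking enzyme for full effect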
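System: SCP-1 catalytic domain; Reagent: Phospho 17-mer peptide substrate; Doses: one concentration, 20 µM, with 1.0% DMSO; Incubation: 45 min room-temperature reaction, 5 min colour, 30 min stabiliser; Signal: Phosphate-binding colour reagent, absorbance read at 630 nm.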
SUMO1 PPI mod – modulators of SUMO1 protein-protein interactions, primary screen, biochemical, uHTS; AID 602429, 2012; 360,000 compounds, 0.33% hits; Small ubiquitin-related modifier 1 (Homo sapiens), P63165; SUMO1 binding to a labelled peptide, TR-FRET, 1 h; inhibition, % at 20 µM; in the data active = inhibition above about 37%
Scp1 confirm – Scp-1 phosphatase inhibitors, retest, confirmation, biochemical, colorimetric, single concentration | shares compounds with Scp-1 inhibitor | recombinant SCP-1 catalytic domain, phosphate release, malachite green absorbance | inhibition, % at 20 µM | 2,500 compounds, 61% hits | AID 540281, 2011;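 also: plate controls were DMSO with enzyme for no effect and buffer wells lacking enzyme for full effect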
Scp-1 MG ctr – colorimetric readout interference by compounds, confirmation, artefact control for Scp-1 inhibitor project, biochemical, single concentration. shares compounds with Scp-1 inhibitor. Colorimetric interference counterscreen, malachite green absorbance 630 nm. apparent inhibition (interference), % at 20 µM. 2,500 tested, under 10 active;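 also: compounds added after enzyme reaction finished so only phosphate colour detection is probed; plate controls were DMSO wells with completed Scp-1 reaction for no effect and substrate wells lacking enzyme for full effect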
Scp1 DSF – Scp-1 binding by thermal shift, confirmation, orthogonal assay for Scp-1 inhibitor project, biophysical, differential scanning fluorimetry. shares compounds with Scp-1 inhibitor. Recombinant SCP1, Sypro Orange thermal shift Tm. thermal shift relative to vanadate control, % at 40 µM. 1,500 compounds, 25% hits;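 active = substances whose mean melting-temperature shift, as a percentage of the reference inhibitor's shift, reaches about 5.3%, limit read from the data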;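 also: 0% = Tm of DMSO wells and 100% = Tm with sodium orthovanadate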
* hit, by the source's call; / = no result given. Only some compounds are listed: those with a hit (about 1.7% of all), similar ones and a draw of the others.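 The calls were made as follows, unless noted: active = inhibition of at least 30% at 20 µM; inactive = the rest.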

SMILES | DNMT1 block | LMPTP inh | STEP block | Scp-1 inhibitor | SUMO1 PPI mod | Scp1 confirm | Scp-1 MG ctr | Scp1 DSF
O=C(Nc1ccc(S(=O)(=O)Nc2nccs2)cc1)c1ccc(=O)[nH]c1 | -1 | 6 | -2 | 70* | 32 | 60* | -12 | 8.9*
O=C(Nc1cccc(Cl)c1Cl)c1cc(S(=O)(=O)NCCc2ccccc2)ccc1F | 0 | 1 | -4 | -11 | 1 | / | / | /
COc1ccccc1NC(C)C(=O)N/N=C/c1ccccc1OCc1cccc(Br)c1 (stereo unspecified) | -1 | 5 | -3 | -11 | 5 | / | / | /
Cc1ccc(C(=O)OCC(=O)c2c[nH]c3ccccc23)cc1S(=O)(=O)N1CCOCC1 | -18 | 1 | -1 | -3 | 3 | / | / | /
COc1ccc(/C=C(\NC(=O)c2ccc(C)cc2)C(=O)NCCCn2ccnc2)cc1OC | 1 | -6 | -1 | 1 | -11 | / | / | /
CC[N+]1(C)CC2CCC(C)(C1)C2(C)C (stereo unspecified) | -1 | -2 | 2 | 56* | 0 | 39* | -11 | -29
O=C(NCC1CCCO1)c1cc(-c2ccccc2F)no1 (stereo unspecified) | 1 | -1 | -1 | 52* | 0 | -15 | -14 | /
O=C(Nc1ccccn1)c1ccc(Br)s1 | 0 | 0 | 1 | -8 | -1 | / | / | /
CCc1noc(C)c1C(=O)Nc1ccccc1C(C)(C)C | 1 | -1 | -1 | -5 | 1 | / | / | /
CCCCN(C(=O)C1CC(=O)N(Cc2ccc(C)cc2)C1)c1c(N)n(CC(C)C)c(=O)[nH]c1=O (stereo unspecified) | 0 | -1 | -2 | -7 | -1 | -11 | -6 | /
Cc1cc(C)n2nc(C(=O)OCC(=O)c3ccccc3)nc2n1 | 3 | 0 | 2 | 73* | 1 | -10 | -21 | /
O=C(COC(=O)CNC(=O)c1ccccc1)NCc1ccc2c(c1)OCO2 | -1 | 0 | -1 | 67* | 4 | -16 | -19 | /
Cc1cc(OCC[N+]2(C)CCCCC2)nc2ccccc12 | 6 | 0 | -3 | 102* | -1 | 90* | -8 | -20
CCCc1ccc(C(=O)NNC(=O)c2ccc(Br)cc2)cc1 | 33 | 36 | 5 | 94* | -2 | 81* | -10 | -14
CCN1CCN(c2ccc(NC(=O)c3ccccc3F)cc2Cl)CC1 | 0 | -1 | -1 | -3 | 3 | / | / | /
CCOc1cccc(C(=O)Nc2cccc(-c3nnc(-c4ccc(C)cc4)o3)c2)c1 | 66* | 5 | 0 | -8 | 0 | / | / | /
COC(=O)C[C@@H]1C[C@@H]2c3cc(NC(=O)NC4CCCCC4)ccc3O[C@@H]2[C@H](CO)O1 | 6 | -2 | -1 | / | -2 | / | / | /
O=C(N/N=C/c1cc([N+](=O)[O-])ccc1O)c1ccc2c(c1)OCCO2 | -3 | 4 | 6 | 64* | -12 | 48* | -6 | -3
COc1ccc(/C=C/C(=O)NCc2cccnc2)cc1 | -2 | -2 | 2 | -5 | -2 | / | / | /
COc1cc(Br)cc2cc(C(=O)N3CCN(C(=O)c4ccco4)CC3)c(=O)oc12 | 11 | 8 | 3 | 56* | -3 | -7 | -13 | /

Source: PubChem (Sanford-Burnham Center for Chemical Genomics)
